Data reported in ChEMBL document CHEMBL1124883, “Monophosphoric acid diesters of 7 beta-hydroxycholesterol and of pyrimidine nucleosides as potential antitumor agents: synthesis and preliminary evaluation of antitumor activity” (1990).

Assays:
[1] = Evaluated for median survival time against Kreb II murine sarcoma cells in female Swiss/OF1 mice after ip administration of 84 uM/kg per day; assay type: functional, Mus musculus
Outline: (§1)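 Krebs II ascitic carcinoma, 1 × 10^6 cells in 0.25 mL 0.9% NaCl from donor mice with 8-10-day tumors, implanted ip into female Swiss/OF1 mice (20-25 g, six per group). Drugs were given in saline, water or aqueous suspension, 0.2 mL ip daily, starting 24 or 96 h post-implant. Saline controls.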

[2] = The percentage of increase in life span was determined; assay type: functional, Mus musculus; outline: as §1
[3] = Evaluated for median survival time against Kreb II murine sarcoma cells in female Swiss/OF1 mice after ip administration of 80 umol/kg per day; assay type: functional, Mus musculus; outline: as §1
[4] = Evaluated for median survival time against Kreb II murine sarcoma cells in female Swiss/OF1 mice after ip administration of 80 uM/kg per day; assay type: functional, Mus musculus; outline: as §1
[5] = species on record: Mus musculus; test: Complete recovery expressed as percent of animals surviving for more than 80 days was determined; assay type: functional; outline: as §1

SMILES | Median survival time [1] | ILS [2] | Median survival time [3] | Median survival time [4] | CR [5]
CC(C)CCCC(C)[C@H]1CCC2C3C(CC[C@@]21C)[C@@]1(C)CC[C@H](O)CC1=C[C@@H]3O (stereo in doubt; form 2) [listing 1 of 2 here] | 42 days | 180% | – | – | –
CC(C)CCCC(C)[C@H]1CC[C@H]2[C@@H]3[C@@H](O)C=C4C[C@@H](O)CC[C@]4(C)[C@H]3CC[C@]12C.O=c1ccn([C@@H]2O[C@H](CO)[C@@H](O)[C@H]2O)c(=O)[nH]1 (some centres undefined) | – | 40% | 21 days | – | –
CC(C)CCCC(C)[C@H]1CCC2C3C(CC[C@@]21C)[C@@]1(C)CC[C@H](O)CC1=C[C@@H]3O (stereo in doubt; form 1) | – | 40% | 21 days | – | –
O=c1[nH]c(=O)n([C@@H]2O[C@H](CO)[C@@H](O)[C@H]2O)cc1F [5-FLUOROURIDINE] | – | 93% | – | 29 days | –
CC(C)CCCC(C)[C@H]1CCC2C3C(CC[C@@]21C)[C@@]1(C)CC[C@H](O)CC1=C[C@@H]3O (stereo in doubt; form 2) [listing 2 of 2 here] | – | – | – | – | 30%
